We go through 5 compounds from ChEMBL document CHEMBL2413013, “Triplex-forming ability of oligonucleotides containing 1-aryl-1,2,3-triazole nucleobases linked via a two atom-length spacer” (Bioorg Med Chem, 2013).

A short description of assay [1]: Binding affinity to hairpin double stranded DNA AT base pair in sodium cacodylate buffer at pH 6.8 assessed as triplex-forming ability measuring melting temperature after by UV melting experiment. In outline:
(§1)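 TFO and hairpin dsDNA target, each strand at 1.89 μM final, in 10 mM sodium cacodylate (pH 6.8) with 100 mM KCl and 50 mM MgCl₂. Annealed in boiling water, then cooled slowly to 5 °C. Melting was followed at 260 nm from 5 to 90 °C at 0.5 °C/min. Tm was taken by the two-point average method, mean of three independent runs.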

The nature of assay [2]: Binding affinity to hairpin double stranded DNA TA base pair in sodium cacodylate buffer at pH 6.8 assessed as triplex-forming ability measuring melting temperature after by UV melting experiment. In outline:
as §1

A short description of assay [3]: Binding affinity to hairpin double stranded DNA CG base pair in sodium cacodylate buffer at pH 6.8 assessed as triplex-forming ability measuring melting temperature after by UV melting experiment. In outline:
as §1

A short description of assay [4]: Binding affinity to hairpin double stranded DNA GC base pair in sodium cacodylate buffer at pH 6.8 assessed as triplex-forming ability measuring melting temperature after by UV melting experiment. The method, boiled down:
as §1

On to `Cc1cn([C@H]2C[C@H](O[PH](OCCC#N)(OC[C@H]3O[C@@H](n4cc(C)c(=O)[nH]c4=O)C[C@@H]3O[PH](OCCC#N)(OC[C@H]3O[C@@H](n4cc(C)c(=O)[nH]c4=O)C[C@@H]3O[PH](OCCC#N)(OC[C@H]3O[C@@H](n4cc(C)c(=O)[nH]c4=O)C[C@@H]3O[PH](OCCC#N)(OC[C@H]3O[C@@H](n4cc(C)c(=O)[nH]c4=O)C[C@@H]3O[PH](OCCC#N)(OC(C)[C@H]3O[C@@H](n4ccc(N)nc4=O)C[C@@H]3O[PH](OCCC#N)(OC[C@H]3O[C@@H](n4cc(C)c(=O)[nH]c4=O)C[C@@H]3O[PH](OCCC#N)(OC[C@H]3O[C@@H](CCc4cn(-c5ccccc5C(N)=O)nn4)C[C@@H]3OP(=O)(O)OC[C@H]3O[C@@H](n4cc(C)c(=O)[nH]c4=O)C[C@@H]3O[PH](OCCC#N)(OC(C)[C@H]3O[C@@H](n4ccc(N)nc4=O)C[C@@H]3O[PH](OCCC#N)(OC[C@H]3O[C@@H](n4cc(C)c(=O)[nH]c4=O)C[C@@H]3O[PH](OCCC#N)(OC(C)[C@H]3O[C@@H](n4ccc(N)nc4=O)C[C@@H]3O[PH](OCCC#N)(OC[C@H]3O[C@@H](n4cc(C)c(=O)[nH]c4=O)C[C@@H]3O[PH](OCCC#N)(OC(C)[C@H]3O[C@@H](n4ccc(N)nc4=O)C[C@@H]3O[PH](OCCC#N)(OC[C@H]3O[C@@H](n4cc(C)c(=O)[nH]c4=O)C[C@@H]3O)N(C(C)C)C(C)C)N(C(C)C)C(C)C)N(C(C)C)C(C)C)N(C(C)C)C(C)C)N(C(C)C)C(C)C)N(C(C)C)C(C)C)N(C(C)C)C(C)C)N(C(C)C)C(C)C)N(C(C)C)C(C)C)N(C(C)C)C(C)C)N(C(C)C)C(C)C)N(C(C)C)C(C)C)N(C(C)C)C(C)C)[C@@H](CO)O2)c(=O)[nH]c1=O` (stereo not given in full), for which the Tm in assay [1] was 16 °C; in assay [2], 18 °C; in assay [3] it was 20 °C; in assay [4], 19 °C.

`Cc1cn([C@H]2C[C@H](O[PH](OCCC#N)(OC[C@H]3O[C@@H](n4cc(C)c(=O)[nH]c4=O)C[C@@H]3O[PH](OCCC#N)(OC[C@H]3O[C@@H](n4cc(C)c(=O)[nH]c4=O)C[C@@H]3O[PH](OCCC#N)(OC[C@H]3O[C@@H](n4cc(C)c(=O)[nH]c4=O)C[C@@H]3O[PH](OCCC#N)(OC[C@H]3O[C@@H](n4cc(C)c(=O)[nH]c4=O)C[C@@H]3O[PH](OCCC#N)(OC(C)[C@H]3O[C@@H](n4ccc(N)nc4=O)C[C@@H]3O[PH](OCCC#N)(OC[C@H]3O[C@@H](n4cc(C)c(=O)[nH]c4=O)C[C@@H]3O[PH](OCCC#N)(OC[C@H]3O[C@@H](CCc4cn(-c5ccc(CO)cc5)nn4)C[C@@H]3OP(=O)(O)OC[C@H]3O[C@@H](n4cc(C)c(=O)[nH]c4=O)C[C@@H]3O[PH](OCCC#N)(OC(C)[C@H]3O[C@@H](n4ccc(N)nc4=O)C[C@@H]3O[PH](OCCC#N)(OC[C@H]3O[C@@H](n4cc(C)c(=O)[nH]c4=O)C[C@@H]3O[PH](OCCC#N)(OC(C)[C@H]3O[C@@H](n4ccc(N)nc4=O)C[C@@H]3O[PH](OCCC#N)(OC[C@H]3O[C@@H](n4cc(C)c(=O)[nH]c4=O)C[C@@H]3O[PH](OCCC#N)(OC(C)[C@H]3O[C@@H](n4ccc(N)nc4=O)C[C@@H]3O[PH](OCCC#N)(OC[C@H]3O[C@@H](n4cc(C)c(=O)[nH]c4=O)C[C@@H]3O)N(C(C)C)C(C)C)N(C(C)C)C(C)C)N(C(C)C)C(C)C)N(C(C)C)C(C)C)N(C(C)C)C(C)C)N(C(C)C)C(C)C)N(C(C)C)C(C)C)N(C(C)C)C(C)C)N(C(C)C)C(C)C)N(C(C)C)C(C)C)N(C(C)C)C(C)C)N(C(C)C)C(C)C)N(C(C)C)C(C)C)[C@@H](CO)O2)c(=O)[nH]c1=O` (stereo not given in full): the Tm in assay [1] was determined as 19 °C; in assay [2], 22 °C; in assay [3], 23 °C; in assay [4], 19 °C.

As to `Cc1cn([C@H]2C[C@H](O[PH](OCCC#N)(OC[C@H]3O[C@@H](n4cc(C)c(=O)[nH]c4=O)C[C@@H]3O[PH](OCCC#N)(OC[C@H]3O[C@@H](n4cc(C)c(=O)[nH]c4=O)C[C@@H]3O[PH](OCCC#N)(OC[C@H]3O[C@@H](n4cc(C)c(=O)[nH]c4=O)C[C@@H]3O[PH](OCCC#N)(OC[C@H]3O[C@@H](n4cc(C)c(=O)[nH]c4=O)C[C@@H]3O[PH](OCCC#N)(OC(C)[C@H]3O[C@@H](n4ccc(N)nc4=O)C[C@@H]3O[PH](OCCC#N)(OC[C@H]3O[C@@H](n4cc(C)c(=O)[nH]c4=O)C[C@@H]3O[PH](OCCC#N)(OC[C@H]3O[C@@H](CCc4cn(-c5ccccc5O)nn4)C[C@@H]3OP(=O)(O)OC[C@H]3O[C@@H](n4cc(C)c(=O)[nH]c4=O)C[C@@H]3O[PH](OCCC#N)(OC(C)[C@H]3O[C@@H](n4ccc(N)nc4=O)C[C@@H]3O[PH](OCCC#N)(OC[C@H]3O[C@@H](n4cc(C)c(=O)[nH]c4=O)C[C@@H]3O[PH](OCCC#N)(OC(C)[C@H]3O[C@@H](n4ccc(N)nc4=O)C[C@@H]3O[PH](OCCC#N)(OC[C@H]3O[C@@H](n4cc(C)c(=O)[nH]c4=O)C[C@@H]3O[PH](OCCC#N)(OC(C)[C@H]3O[C@@H](n4ccc(N)nc4=O)C[C@@H]3O[PH](OCCC#N)(OC[C@H]3O[C@@H](n4cc(C)c(=O)[nH]c4=O)C[C@@H]3O)N(C(C)C)C(C)C)N(C(C)C)C(C)C)N(C(C)C)C(C)C)N(C(C)C)C(C)C)N(C(C)C)C(C)C)N(C(C)C)C(C)C)N(C(C)C)C(C)C)N(C(C)C)C(C)C)N(C(C)C)C(C)C)N(C(C)C)C(C)C)N(C(C)C)C(C)C)N(C(C)C)C(C)C)N(C(C)C)C(C)C)[C@@H](CO)O2)c(=O)[nH]c1=O` (stereo not given in full), the Tm worked out at 20 °C in assay [1], 18 °C in assay [2], 22 °C in assay [3] and 19 °C in assay [4].

In the case of `Cc1cn([C@H]2C[C@H](O[PH](OCCC#N)(OC[C@H]3O[C@@H](n4cc(C)c(=O)[nH]c4=O)C[C@@H]3O[PH](OCCC#N)(OC[C@H]3O[C@@H](n4cc(C)c(=O)[nH]c4=O)C[C@@H]3O[PH](OCCC#N)(OC[C@H]3O[C@@H](n4cc(C)c(=O)[nH]c4=O)C[C@@H]3O[PH](OCCC#N)(OC[C@H]3O[C@@H](n4cc(C)c(=O)[nH]c4=O)C[C@@H]3O[PH](OCCC#N)(OC(C)[C@H]3O[C@@H](n4ccc(N)nc4=O)C[C@@H]3O[PH](OCCC#N)(OC[C@H]3O[C@@H](n4cc(C)c(=O)[nH]c4=O)C[C@@H]3O[PH](OCCC#N)(OC[C@H]3O[C@@H](OCc4cn(-c5cccc(CO)c5)nn4)C[C@@H]3OP(=O)(O)OC[C@H]3O[C@@H](n4cc(C)c(=O)[nH]c4=O)C[C@@H]3O[PH](OCCC#N)(OC(C)[C@H]3O[C@@H](n4ccc(N)nc4=O)C[C@@H]3O[PH](OCCC#N)(OC[C@H]3O[C@@H](n4cc(C)c(=O)[nH]c4=O)C[C@@H]3O[PH](OCCC#N)(OC(C)[C@H]3O[C@@H](n4ccc(N)nc4=O)C[C@@H]3O[PH](OCCC#N)(OC[C@H]3O[C@@H](n4cc(C)c(=O)[nH]c4=O)C[C@@H]3O[PH](OCCC#N)(OC(C)[C@H]3O[C@@H](n4ccc(N)nc4=O)C[C@@H]3O[PH](OCCC#N)(OC[C@H]3O[C@@H](n4cc(C)c(=O)[nH]c4=O)C[C@@H]3O)N(C(C)C)C(C)C)N(C(C)C)C(C)C)N(C(C)C)C(C)C)N(C(C)C)C(C)C)N(C(C)C)C(C)C)N(C(C)C)C(C)C)N(C(C)C)C(C)C)N(C(C)C)C(C)C)N(C(C)C)C(C)C)N(C(C)C)C(C)C)N(C(C)C)C(C)C)N(C(C)C)C(C)C)N(C(C)C)C(C)C)[C@@H](CO)O2)c(=O)[nH]c1=O` (stereo not given in full), the Tm in assay [1] amounted to 23 °C; in assay [2], 22 °C; in assay [3], 25 °C; in assay [4], 23 °C.

Consider `Cc1cn([C@H]2C[C@H](O[PH](OCCC#N)(OC[C@H]3O[C@@H](n4cc(C)c(=O)[nH]c4=O)C[C@@H]3O[PH](OCCC#N)(OC[C@H]3O[C@@H](n4cc(C)c(=O)[nH]c4=O)C[C@@H]3O[PH](OCCC#N)(OC[C@H]3O[C@@H](n4cc(C)c(=O)[nH]c4=O)C[C@@H]3O[PH](OCCC#N)(OC[C@H]3O[C@@H](n4cc(C)c(=O)[nH]c4=O)C[C@@H]3O[PH](OCCC#N)(OC(C)[C@H]3O[C@@H](n4ccc(N)nc4=O)C[C@@H]3O[PH](OCCC#N)(OC[C@H]3O[C@@H](n4cc(C)c(=O)[nH]c4=O)C[C@@H]3O[PH](OCCC#N)(OC[C@H]3O[C@@H](OCc4cn(-c5cccc(O)c5)nn4)C[C@@H]3OP(=O)(O)OC[C@H]3O[C@@H](n4cc(C)c(=O)[nH]c4=O)C[C@@H]3O[PH](OCCC#N)(OC(C)[C@H]3O[C@@H](n4ccc(N)nc4=O)C[C@@H]3O[PH](OCCC#N)(OC[C@H]3O[C@@H](n4cc(C)c(=O)[nH]c4=O)C[C@@H]3O[PH](OCCC#N)(OC(C)[C@H]3O[C@@H](n4ccc(N)nc4=O)C[C@@H]3O[PH](OCCC#N)(OC[C@H]3O[C@@H](n4cc(C)c(=O)[nH]c4=O)C[C@@H]3O[PH](OCCC#N)(OC(C)[C@H]3O[C@@H](n4ccc(N)nc4=O)C[C@@H]3O[PH](OCCC#N)(OC[C@H]3O[C@@H](n4cc(C)c(=O)[nH]c4=O)C[C@@H]3O)N(C(C)C)C(C)C)N(C(C)C)C(C)C)N(C(C)C)C(C)C)N(C(C)C)C(C)C)N(C(C)C)C(C)C)N(C(C)C)C(C)C)N(C(C)C)C(C)C)N(C(C)C)C(C)C)N(C(C)C)C(C)C)N(C(C)C)C(C)C)N(C(C)C)C(C)C)N(C(C)C)C(C)C)N(C(C)C)C(C)C)[C@@H](CO)O2)c(=O)[nH]c1=O` (stereo not given in full), for which the Tm in assay [1] was 20 °C; in assay [2], 21 °C; in assay [3], 24 °C; in assay [4], 21 °C.
